In brackets after ≈: the same amount, converted by molar mass.
Legend:
Trichophyton rubrum = assay: Antifungal activity against Trichophyton rubrum 252 CSTM assessed as growth inhibition by agar dilution method; type: functional
[1] = system: Agrobacterium tumefaciens; assay: Antibacterial activity against Agrobacterium tumefaciens NRRL B-36 assessed as growth inhibition after 24 hrs by dilution tube method; type: functional; conditions: NRRL B-36, 24 h
Method in brief: (§1)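 Broth tube dilution in Tryptone Soya Broth, duplicate tubes at each concentration. MIC (μg/ml) was the highest dilution preventing visible growth. Nitrofurantoin run under the same conditions.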

Enterococcus faecalis = assay: Antibacterial activity against Streptococcus faecalis ATCC 10541 assessed as growth inhibition after 24 hrs by dilution tube method; type: functional; conditions: ATCC 10541, 24 h; method in brief: as §1
Histoplasma capsulatum = assay: Antifungal activity against Histoplasma capsulatum RNSH Hi-70 1/2 assessed as growth inhibition by agar dilution method; type: functional
Klebsiella pneumoniae = assay: Antibacterial activity against Klebsiella pneumoniae ATCC 10031 assessed as growth inhibition after 24 hrs by dilution tube method; type: functional; conditions: ATCC 10031, 24 h; method in brief: as §1
Nannizzia gypsea = assay: Antifungal activity against Microsporum gypseum 153 CSTM assessed as growth inhibition by agar dilution method; type: functional
Cryptococcus neoformans = assay: Antifungal activity against Cryptococcus neoformans 103 assessed as growth inhibition by agar dilution method; type: functional
Microsporum canis = assay: Antifungal activity against Microsporum canis VM-200 USPHS assessed as growth inhibition by agar dilution method; type: functional
Pseudomonas aeruginosa = assay: Antibacterial activity against Pseudomonas aeruginosa ATCC 10145 assessed as growth inhibition after 24 hrs by dilution tube method; type: functional; conditions: ATCC 10145, 24 h; method in brief: as §1
Candida albicans = assay: Antifungal activity against Candida albicans SKF 2270 assessed as growth inhibition by agar dilution method; type: functional
[2] = system: Trichophyton mentagrophytes; assay: Antifungal activity against Trichophyton mentagrophytes A-280 USPHS assessed as growth inhibition by agar dilution method; type: functional
Staphylococcus aureus = assay: Antibacterial activity against Staphylococcus aureus ATCC 6538 assessed as growth inhibition after 24 hrs by dilution tube method; type: functional; conditions: ATCC 6538, 24 h; method in brief: as §1
Escherichia coli = assay: Antibacterial activity against Escherichia coli 114 assessed as growth inhibition after 24 hrs by dilution tube method; type: functional; conditions: Escherichia coli, 114, 24 h; method in brief: as §1
Salmonella typhi = assay: Antibacterial activity against Salmonella typhi 115 assessed as growth inhibition after 24 hrs by dilution tube method; type: functional, Salmonella enterica subsp. enterica serovar Typhi; conditions: Salmonella enterica, 115, 24 h
Method in brief: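 Dilution tube method in Tryptone Soya Broth; MIC (μg/ml) taken as highest dilution preventing visible growth; duplicates at every concentration; nitrofurantoin reference run under same conditions.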

[3] = system: Mycobacterium tuberculosis; assay: Antibacterial activity against Mycobacterium tuberculosis H37Rv assessed as growth inhibition by serial dilution method; type: functional
Method in brief: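 M. tuberculosis H37Rv maintained on Lowenstein–Jensen medium; tested in Youman's medium by serial dilution.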

Row | Compound | MIC (Trichophyton rubrum) | MIC [1] | MIC (Enterococcus faecalis) | MIC (Histoplasma capsulatum) | MIC (Klebsiella pneumoniae) | MIC (Nannizzia gypsea) | MIC (Cryptococcus neoformans) | MIC (Microsporum canis) | MIC (Pseudomonas aeruginosa) | MIC (Candida albicans) | MIC [2] | MIC (Staphylococcus aureus) | MIC (Escherichia coli) | MIC (Salmonella typhi) | MIC [3]
1 | C[N+](C)(CCCCCOc1ccc(Cl)cc1Cl)Cc1ccc(Br)o1.[Br-] | > 200 µg/mL | 50 µg/mL | 50 µg/mL | 100 µg/mL | 25 µg/mL | > 200 µg/mL | 50 µg/mL | 50 µg/mL | 10 µg/mL | > 200 µg/mL | > 200 µg/mL | 25 µg/mL | > 200 µg/mL | > 200 µg/mL | –
2 | C[N+](C)(CCCCOc1ccc(Cl)cc1)Cc1ccc([N+](=O)[O-])o1.[Br-] | > 200 µg/mL | > 200 µg/mL | > 200 µg/mL | > 200 µg/mL | 100 µg/mL | > 200 µg/mL | > 200 µg/mL | > 200 µg/mL | 100 µg/mL | > 200 µg/mL | > 200 µg/mL | 100 µg/mL | > 200 µg/mL | > 200 µg/mL | –
3 | Cc1cc(OCCCCCC[N+](C)(C)Cc2ccc([N+](=O)[O-])o2)c(C(C)C)cc1Cl.[Br-] | 200 µg/mL | > 200 µg/mL | > 200 µg/mL | > 200 µg/mL | > 200 µg/mL | > 200 µg/mL | 25 µg/mL | 100 µg/mL | > 200 µg/mL | > 200 µg/mL | > 200 µg/mL | > 200 µg/mL | > 200 µg/mL | > 200 µg/mL | –
4 | C[N+](C)(CCCCCCCCCCCCOc1c(Br)cc(Br)cc1Br)Cc1ccc([N+](=O)[O-])o1.[Br-] | > 200 µg/mL | > 200 µg/mL | 200 µg/mL | > 200 µg/mL | 200 µg/mL | – | 200 µg/mL | > 200 µg/mL | 50 µg/mL | > 200 µg/mL | > 200 µg/mL | 200 µg/mL | – | > 200 µg/mL | 100 µg/mL
5 | Cc1cc(OCCCCCCCCCC[N+](C)(C)Cc2ccc(Br)o2)c(C(C)C)cc1Cl.[Br-] | > 200 µg/mL | > 200 µg/mL | 50 µg/mL | 100 µg/mL | – | > 200 µg/mL | 100 µg/mL | 100 µg/mL | 25 µg/mL | > 200 µg/mL | – | 25 µg/mL | > 200 µg/mL | > 200 µg/mL | –
6 | Cc1cc(OCCCCCCCCCC[N+](C)(C)Cc2ccc([N+](=O)[O-])o2)c(C(C)C)cc1Cl.Cc1ccc(S(=O)(=O)[O-])cc1 | > 200 µg/mL | – | 100 µg/mL | > 200 µg/mL | 200 µg/mL | > 200 µg/mL | 100 µg/mL | > 200 µg/mL | 50 µg/mL | > 200 µg/mL | 200 µg/mL | 200 µg/mL | > 200 µg/mL | > 200 µg/mL | 25 µg/mL
7 | C[N+](C)(CCCCOc1ccc(Cl)cc1)Cc1ccc(Br)o1.[Br-] | > 200 µg/mL | 100 µg/mL | 100 µg/mL | > 200 µg/mL | 100 µg/mL | > 200 µg/mL | > 200 µg/mL | > 200 µg/mL | 50 µg/mL | > 200 µg/mL | > 200 µg/mL | 100 µg/mL | 100 µg/mL | 100 µg/mL | –
8 | C[N+](C)(CCCCOc1ccccc1Cl)Cc1ccc(Br)o1.[Br-] | > 200 µg/mL | > 200 µg/mL | > 200 µg/mL | > 200 µg/mL | 100 µg/mL | > 200 µg/mL | > 200 µg/mL | > 200 µg/mL | 100 µg/mL | > 200 µg/mL | > 200 µg/mL | 100 µg/mL | > 200 µg/mL | > 200 µg/mL | –
9 | C[C@@H]1[C@H](O)[C@@H](C)/C=C/C=C/C=C/C=C/C=C/C=C/C=C/[C@H](O[C@@H]2O[C@H](C)[C@@H](O)[C@H](N)[C@@H]2O)C[C@@H]2O[C@](O)(C[C@@H](O)C[C@@H](O)[C@H](O)CC[C@@H](O)C[C@@H](O)CC(=O)O[C@H]1C)C[C@H](O)[C@H]2C(=O)O [AMPHOTERICIN B] | 10 µg/mL (≈ 10.8 µM) | – | – | 0.5 µg/mL (≈ 0.541 µM) | – | 10 µg/mL (≈ 10.8 µM) | – | 5 µg/mL (≈ 5.41 µM) | – | 2.5 µg/mL (≈ 2.71 µM) | 10 µg/mL (≈ 10.8 µM) | – | – | – | –
10 | C[N+](C)(CCCCCOc1ccc(Cl)cc1)Cc1ccc(Br)o1.[Br-] | > 200 µg/mL | > 200 µg/mL | 100 µg/mL | > 200 µg/mL | 50 µg/mL | > 200 µg/mL | > 200 µg/mL | 100 µg/mL | 25 µg/mL | > 200 µg/mL | > 200 µg/mL | 50 µg/mL | > 200 µg/mL | > 200 µg/mL | –
11 | C[N+](C)(CCCCCCCCCCOc1c(Br)cc(Br)cc1Br)Cc1ccc([N+](=O)[O-])o1.[Br-] | > 200 µg/mL | 10 µg/mL | 4 µg/mL | > 200 µg/mL | 4 µg/mL | > 200 µg/mL | 4 µg/mL | > 200 µg/mL | 3 µg/mL | > 200 µg/mL | – | 2 µg/mL | > 200 µg/mL | > 200 µg/mL | 7.5 µg/mL
12 | C[N+](C)(CCCCCOc1ccccc1Cl)Cc1ccc(Br)o1.[Br-] | > 200 µg/mL | > 200 µg/mL | > 200 µg/mL | > 200 µg/mL | 100 µg/mL | > 200 µg/mL | > 200 µg/mL | > 200 µg/mL | 50 µg/mL | > 200 µg/mL | > 200 µg/mL | 50 µg/mL | > 200 µg/mL | > 200 µg/mL | –
13 | O=C1CN(/N=C/c2ccc([N+](=O)[O-])o2)C(=O)N1 [NITROFURANTOIN] | – | 25 µg/mL (≈ 105 µM) | 100 µg/mL (≈ 420 µM) | – | 5 µg/mL (≈ 21 µM) | – | – | – | 2.5 µg/mL (≈ 10.5 µM) | – | – | 25 µg/mL (≈ 105 µM) | 25 µg/mL (≈ 105 µM) | 25 µg/mL (≈ 105 µM) | –
14 | C[N+](C)(CCOc1c(Br)cc(Br)cc1Br)Cc1ccc(Br)o1.[Br-] | > 200 µg/mL | 100 µg/mL | 25 µg/mL | 100 µg/mL | 25 µg/mL | > 200 µg/mL | 50 µg/mL | 100 µg/mL | 25 µg/mL | > 200 µg/mL | 100 µg/mL | 25 µg/mL | > 200 µg/mL | > 200 µg/mL | –
15 | C[N+](C)(CCCCOc1ccccc1Cl)Cc1ccc([N+](=O)[O-])o1.[Br-] | > 200 µg/mL | > 200 µg/mL | > 200 µg/mL | > 200 µg/mL | 100 µg/mL | > 200 µg/mL | > 200 µg/mL | > 200 µg/mL | 100 µg/mL | > 200 µg/mL | > 200 µg/mL | 100 µg/mL | > 200 µg/mL | > 200 µg/mL | –

— ChEMBL document CHEMBL3244174, “Synthesis and biological activity of some new furan quaternary salts” (J Med Chem, 1977)
